What was measured:
[1] = test system: U251 GBM xenograft tumors; assay: U251 subcutaneous xenograft in nude mice; assay type: in vivo; settings: for expression of angiogenic markers CD31 and CD105: U251 tumor tissues; for expression of angiogenic markers CD31 and CD105 / expression of M2 phenotype macrophage marker(s) (CD206): IHC; for expression of M2 phenotype macrophage marker(s) (CD206): tumor tissue; for tumor volume reduced: U251 xenograft
[2] = test system: intracranial glioma tumor U87MG; assay: Intracranial U87MG-luc tumor model in nude mice; assay type: in vivo; settings: for median survival time: control 41 days
[3] = test system: M2 markers CD206 and ARG1 in BMDM cells; assay: In vitro differentiation of BMDMs; assay type: cell-based, mouse; settings: BMDM stimulated with CSF1, IL4, IL13; compound 100 nmol/L, 48 h
Outline: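 Mouse BMDMs were seeded at 2.5 × 10^6/well and grown 7 days in 10 ng/mL CSF1. CD206 and ARG1 were measured by flow cytometry. Three independent experiments, t-test.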

[4] = test system: D283 medulloblastoma xenograft; assay: D283 subcutaneous xenograft in NOD-SCID mice; assay type: in vivo; settings: oral, 14 days
Outline: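 D283 cells (5 × 106 in 200 μL, half Matrigel) were injected s.c. into the right flank of NOD-SCID mice. Mice were randomized at about 120 mm3 (n = 9/group) and dosed orally twice daily. Tumor size (caliper) and body weight were taken three times weekly. Mice were euthanized after 14 days of dosing and tumors weighed.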

[5] = test system: DBT mouse glioma; assay: DBT subcutaneous model in immunocompetent mice; assay type: in vivo, BALB/c mice; settings: 10 mg/kg twice daily
Outline: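 BALB/c mice received 5 × 10^6 DBT cells in 200 μL PBS s.c. in the right flank. At about 120 mm3 they were randomized to control or 10 mg/kg (n = 6/group), dosed orally twice daily. Tumor size and body weight were measured three times weekly, and growth was expressed as RTV, mean ± SEM. CD8 was stained by IHC and scored by the multiplicative quick score method.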

[6] = target: c-Kit (Homo sapiens, UniProt P10721); assay: ELISA kinase assay; assay type: biochemical
[7] = target: CSF1R (Homo sapiens, UniProt P07333); assay: Surface plasmon resonance; assay type: binding; settings: Biacore 8K, protein immobilized on CM5 chip
Outline: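 Human CSF1R was directly immobilized on a CM5 chip (Biacore 8K), with test compound as analyte. Multi-cycle kinetics used 180 s injection and 180 s dissociation.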

[8] = test system: neovascularization in chick embryos; assay: Chicken chorioallantoic membrane; assay type: in vivo; settings: CAM assay, 48 h
Outline: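 Fertilized eggs were incubated 7 days at 37 °C, 50% humidity. Suction at the broad end made a false air sac, and a 1 cm2 shell window was opened. Glass coverslips (0.5 cm × 0.5 cm) soaked in test compound or vehicle were laid between preexisting vessels, followed by a further 48 h incubation. Neovascular zones beside the coverslips were photographed under a stereomicroscope.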

[9] = test system: recurrent high-grade glioma; assay: First-in-human phase I trial; assay type: in vivo, patients
[10] = test system: cells with high expression of Aurora-B; assay: Cytotoxicity in Aurora-B high cells; assay type: cell-based; settings: data not shown
[11] = test system: tube formation of HUVECs; assay: Tube formation assay; assay type: cell-based, Human; settings: VEGF 100 ng/mL, 8 h, concentration-dependent
Outline: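 HUVECs were starved 24 h, then seeded at 20,000 cells/well on growth-factor-reduced Matrigel. Graded test compound concentrations and VEGF (final 100 ng/mL) were added for 8 h. Tubes were photographed through a stereoscope at 4×.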

[12] = test system: HUVEC; assay: VEGF-stimulated cell viability; assay type: cell-based; settings: Homo sapiens, 72 h, read-out: IC50 HUVEC cell viability
[13] = test system: DBT mouse glioma; assay: DBT model, combination with anti-PD-1; assay type: in vivo, BALB/c mice; settings: SYHA1813 5 mg/kg p.o. twice daily, anti-PD-1 200 μg i.p. twice a week, or both
[14] = test system: phosphorylation of CSF1R; assay: Western blot of CSF1R signaling in BMDM; assay type: cell-based, mouse; settings: BMDM cells, CSF1 stimulation
Outline: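 Fresh mouse BMDMs (2.5 × 10^6/well) were grown 7 days with 10 ng/mL CSF1, with a medium change at day 3. Cells were serum-starved 6 h, given test compound for 2 h, then stimulated with 50 ng/mL CSF1 for 15 min. BCA-normalized SDS lysates were blotted for p-CSF1R, CSF1R, p-AKT and AKT. Densitometry was normalized to tubulin across three independent repeats.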

[15] = test system: phosphorylation of RET in tumor tissue; assay: RET phosphorylation in tumor tissue; assay type: in vivo; settings: data not shown
[16] = Pharmacokinetics and brain distribution; assay type: in vivo, CD-1 mice; settings: male, CD-1, mouse, po, 10 mg/kg
Outline: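 Thirty male CD-1 mice were split into six groups, one per sampling time (0.5, 1, 2, 4, 8, 24 h), after a single oral 10 mg/kg dose. Plasma was taken from retro-orbital blood. Brains were collected after intracardial perfusion, rinsed in saline, blotted, weighed and homogenized in MeOH-ACN (1/1, 5 mL/g tissue).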

[17] = test system: mouse glioma GL261-luc; assay: Intracranial GL261-luc model in immunocompetent mice; assay type: in vivo, C57BL/6 mice
Outline: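 Male C57BL/6 mice aged 4–6 weeks received 2 × 10^5 GL261-luc cells intracranially into the right frontal lobe. About 5 days after inoculation, mice were randomized by IVIS bioluminescence. Brain signal was then imaged once or twice weekly.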

[18] = target: VEGFR-3 (Homo sapiens, UniProt P35916); assay: ELISA kinase assay; assay type: biochemical
[19] = target: c-Kit (D816H) (Homo sapiens, UniProt P10721, D816H); assay: ELISA kinase assay; assay type: biochemical
[20] = target: VEGFR-1 (Homo sapiens, UniProt P17948); assay: ELISA kinase assay; assay type: biochemical
[21] = test system: glioma cell lines; assay: Cell viability; assay type: cell-based; settings: read-out: IC50 against glioma cell lines
Outline: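 GL261, DBT, D283, U87MG and U251 cells were plated, left overnight, then given a range of test compound concentrations for 72 h at 37 °C, 5% CO2. Growth was read by CCK-8. D283 was grown in MEM with 10% FBS, 1% NEAA and 1% NaP. Lines were STR-authenticated.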

[22] = target: PDGFRα (V561D) (Homo sapiens, UniProt P16234, V561D); assay: ELISA kinase assay; assay type: biochemical
[23] = test system: panel of 328 kinases; assay: Kinase profiling, whole panel; assay type: biochemical, human; settings: 0.1 μmol/L SYHA1813

Chain of VEGFR-1 (P17948 27-1338): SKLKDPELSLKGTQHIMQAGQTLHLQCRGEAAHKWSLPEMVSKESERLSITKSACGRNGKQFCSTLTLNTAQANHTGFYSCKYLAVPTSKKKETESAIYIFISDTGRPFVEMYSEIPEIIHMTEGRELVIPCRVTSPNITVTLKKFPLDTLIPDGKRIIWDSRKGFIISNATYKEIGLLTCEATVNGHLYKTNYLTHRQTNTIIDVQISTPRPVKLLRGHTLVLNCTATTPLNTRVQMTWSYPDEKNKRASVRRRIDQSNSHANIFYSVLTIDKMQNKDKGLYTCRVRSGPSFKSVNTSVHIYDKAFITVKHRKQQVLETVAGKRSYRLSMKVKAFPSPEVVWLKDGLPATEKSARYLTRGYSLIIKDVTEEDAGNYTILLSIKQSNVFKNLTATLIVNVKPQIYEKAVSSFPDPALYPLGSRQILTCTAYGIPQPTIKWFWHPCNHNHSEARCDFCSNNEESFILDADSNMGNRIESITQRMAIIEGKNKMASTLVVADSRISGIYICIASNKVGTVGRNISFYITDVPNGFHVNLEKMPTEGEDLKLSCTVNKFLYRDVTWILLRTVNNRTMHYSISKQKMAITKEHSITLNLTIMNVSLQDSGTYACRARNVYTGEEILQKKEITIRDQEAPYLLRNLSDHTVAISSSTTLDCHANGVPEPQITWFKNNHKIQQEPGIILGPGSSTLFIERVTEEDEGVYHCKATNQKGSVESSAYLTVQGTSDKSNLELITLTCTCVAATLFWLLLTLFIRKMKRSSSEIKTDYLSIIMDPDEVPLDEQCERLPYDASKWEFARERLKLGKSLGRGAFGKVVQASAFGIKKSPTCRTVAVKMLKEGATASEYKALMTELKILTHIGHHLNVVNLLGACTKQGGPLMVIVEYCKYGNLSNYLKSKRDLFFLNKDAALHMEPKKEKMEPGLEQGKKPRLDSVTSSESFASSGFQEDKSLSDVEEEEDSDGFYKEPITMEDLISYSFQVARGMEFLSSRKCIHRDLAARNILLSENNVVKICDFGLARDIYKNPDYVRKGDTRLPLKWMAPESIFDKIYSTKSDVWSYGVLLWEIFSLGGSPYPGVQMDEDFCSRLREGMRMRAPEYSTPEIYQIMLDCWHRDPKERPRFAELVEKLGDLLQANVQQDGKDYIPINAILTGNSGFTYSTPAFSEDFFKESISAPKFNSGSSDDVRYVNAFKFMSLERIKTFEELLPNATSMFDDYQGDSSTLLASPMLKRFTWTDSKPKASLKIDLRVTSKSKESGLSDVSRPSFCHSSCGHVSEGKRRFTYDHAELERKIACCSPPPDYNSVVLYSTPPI
Chain of c-Kit (D816H) (P10721 26-976 D816H): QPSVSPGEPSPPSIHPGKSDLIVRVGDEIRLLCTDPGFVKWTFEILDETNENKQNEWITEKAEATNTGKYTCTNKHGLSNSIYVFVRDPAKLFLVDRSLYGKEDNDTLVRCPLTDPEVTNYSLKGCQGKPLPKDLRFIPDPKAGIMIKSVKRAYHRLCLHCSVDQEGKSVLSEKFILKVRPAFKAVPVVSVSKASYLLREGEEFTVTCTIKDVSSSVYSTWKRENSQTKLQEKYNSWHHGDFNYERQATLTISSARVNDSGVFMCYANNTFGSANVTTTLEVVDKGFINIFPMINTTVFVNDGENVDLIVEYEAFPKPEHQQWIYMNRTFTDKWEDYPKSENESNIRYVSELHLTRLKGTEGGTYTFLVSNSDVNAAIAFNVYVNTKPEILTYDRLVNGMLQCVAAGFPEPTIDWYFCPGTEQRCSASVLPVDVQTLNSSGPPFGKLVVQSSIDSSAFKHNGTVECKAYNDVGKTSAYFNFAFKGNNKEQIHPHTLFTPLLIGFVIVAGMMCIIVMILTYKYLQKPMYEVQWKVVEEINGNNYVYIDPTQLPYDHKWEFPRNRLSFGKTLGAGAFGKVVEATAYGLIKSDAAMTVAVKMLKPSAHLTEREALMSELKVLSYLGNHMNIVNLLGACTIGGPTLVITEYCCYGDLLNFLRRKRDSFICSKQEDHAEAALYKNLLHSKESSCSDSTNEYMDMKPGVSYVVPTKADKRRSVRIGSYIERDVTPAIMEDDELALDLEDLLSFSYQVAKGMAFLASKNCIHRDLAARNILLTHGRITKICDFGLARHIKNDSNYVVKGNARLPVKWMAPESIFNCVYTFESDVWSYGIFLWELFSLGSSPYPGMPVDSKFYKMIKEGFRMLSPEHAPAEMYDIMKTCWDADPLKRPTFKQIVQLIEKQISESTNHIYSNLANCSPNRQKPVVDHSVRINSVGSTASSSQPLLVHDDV
Chain of PDGFRα (V561D) (P16234 24-1089 V561D): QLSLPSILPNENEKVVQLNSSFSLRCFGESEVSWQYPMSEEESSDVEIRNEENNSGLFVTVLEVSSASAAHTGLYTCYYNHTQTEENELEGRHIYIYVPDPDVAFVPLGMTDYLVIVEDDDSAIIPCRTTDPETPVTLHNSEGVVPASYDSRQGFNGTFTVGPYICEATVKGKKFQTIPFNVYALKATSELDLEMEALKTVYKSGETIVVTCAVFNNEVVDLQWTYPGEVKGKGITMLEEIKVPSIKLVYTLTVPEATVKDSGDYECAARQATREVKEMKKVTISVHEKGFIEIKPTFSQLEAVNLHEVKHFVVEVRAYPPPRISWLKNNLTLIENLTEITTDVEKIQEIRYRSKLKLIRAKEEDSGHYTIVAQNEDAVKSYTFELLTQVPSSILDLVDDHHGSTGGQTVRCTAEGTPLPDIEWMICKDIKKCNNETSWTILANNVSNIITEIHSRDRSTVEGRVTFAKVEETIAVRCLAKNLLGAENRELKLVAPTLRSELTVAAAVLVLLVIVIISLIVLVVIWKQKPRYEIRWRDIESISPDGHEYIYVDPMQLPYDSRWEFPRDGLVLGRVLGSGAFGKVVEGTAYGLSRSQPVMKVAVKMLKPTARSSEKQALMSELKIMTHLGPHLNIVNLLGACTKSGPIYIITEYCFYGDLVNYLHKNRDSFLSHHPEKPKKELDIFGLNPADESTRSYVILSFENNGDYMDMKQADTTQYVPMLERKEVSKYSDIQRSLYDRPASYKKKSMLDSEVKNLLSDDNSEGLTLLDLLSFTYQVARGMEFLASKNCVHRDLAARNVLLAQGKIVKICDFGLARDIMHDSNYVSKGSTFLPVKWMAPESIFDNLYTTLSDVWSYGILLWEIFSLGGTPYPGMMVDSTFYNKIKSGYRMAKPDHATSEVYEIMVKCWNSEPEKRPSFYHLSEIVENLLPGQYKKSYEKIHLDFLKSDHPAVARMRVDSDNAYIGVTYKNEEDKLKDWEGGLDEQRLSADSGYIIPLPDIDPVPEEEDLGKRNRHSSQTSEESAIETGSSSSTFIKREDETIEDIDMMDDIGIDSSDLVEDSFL
Chain of CSF1R (P07333 20-972): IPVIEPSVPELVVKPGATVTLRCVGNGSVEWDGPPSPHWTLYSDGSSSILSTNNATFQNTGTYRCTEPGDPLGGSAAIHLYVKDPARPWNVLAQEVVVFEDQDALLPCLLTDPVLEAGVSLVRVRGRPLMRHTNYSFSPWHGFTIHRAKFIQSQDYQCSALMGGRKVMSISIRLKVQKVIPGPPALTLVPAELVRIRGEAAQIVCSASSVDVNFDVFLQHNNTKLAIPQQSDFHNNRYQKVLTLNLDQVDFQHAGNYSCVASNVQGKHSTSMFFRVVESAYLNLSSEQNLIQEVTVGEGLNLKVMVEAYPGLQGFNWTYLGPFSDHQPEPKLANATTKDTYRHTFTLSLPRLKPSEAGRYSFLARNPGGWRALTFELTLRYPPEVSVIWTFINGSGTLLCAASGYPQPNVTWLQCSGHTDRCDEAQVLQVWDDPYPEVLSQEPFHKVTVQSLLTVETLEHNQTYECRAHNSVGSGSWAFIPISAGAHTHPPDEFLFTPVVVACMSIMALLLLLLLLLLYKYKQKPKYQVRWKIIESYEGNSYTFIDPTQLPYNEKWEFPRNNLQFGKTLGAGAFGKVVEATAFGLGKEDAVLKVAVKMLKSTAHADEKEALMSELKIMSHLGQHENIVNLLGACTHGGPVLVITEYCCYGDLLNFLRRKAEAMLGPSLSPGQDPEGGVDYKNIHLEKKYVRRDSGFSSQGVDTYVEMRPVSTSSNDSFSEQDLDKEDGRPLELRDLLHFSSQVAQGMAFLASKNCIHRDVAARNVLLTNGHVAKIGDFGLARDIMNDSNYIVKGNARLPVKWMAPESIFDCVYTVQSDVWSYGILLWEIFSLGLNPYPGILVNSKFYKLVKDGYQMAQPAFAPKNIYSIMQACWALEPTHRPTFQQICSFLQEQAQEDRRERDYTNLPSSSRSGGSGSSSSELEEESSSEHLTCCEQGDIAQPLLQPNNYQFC
Chain of c-Kit (P10721 26-976): as the sequence (P10721 26-976 D816H) above, with H791D counted along it

With `CNC(=O)c1ccccc1Sc1ccc2c(/C=C/c3ccccn3)n[nH]c2c1` [Axitinib, reference compound] as the compound, how does the “expression of angiogenic markers CD31 and CD105” value [1] read?
Its value is “effectively suppressed”.

And the “expression of M2 phenotype macrophage marker(s) (CD206)” value [1]?
The value was “no significant changes”.

And the median survival time ([2]; 40 mg/kg orally twice daily)?
The median survival time was 41 days.

For `FC(F)(F)c1ccc(CNc2ccc(Cc3c[nH]c4ncc(Cl)cc34)cn2)cn1` [PLX3397, reference compound], which “expression of M2 markers CD206 and ARG1” value [3] is on record?
The value was “significant decrease”.

Which “tumor growth in D283 xenograft” value [4] does the source give for `Cc1cc(NC(=O)c2cccc3cc(-c4cccc5[nH]nc(N)c45)ccc23)ccc1F` [SYHA1813, 6-(3-amino-1H-indazol-4-yl)-N-(4-fluoro-3-methylphenyl)-1-naphthamide] here?
Its value is “effectively inhibited tumor growth”.

What about the “tumor growth of DBT glioma and tumor weight” value ([5]; BALB/c mice) of the same compound?
Its value is “suppressed”.

And the “CD8+ T cells in tumor tissue” value ([5]; IHC)?
Its value is “dramatically increased”.

And the IC50 [6]?
Its IC50 is 162 nM.

And the “SPR binding to CSF1R” value [7]?
The value was “robust binding signal”.

And the “expression of M2 markers CD206 and ARG1” value [3]?
Its value is “significant decrease”.

What about the “neovascularization in chick embryos” value [8] of the same compound?
Its value is “significantly inhibited”.

What about the tumor volume reduced ([1]; 5 mg/kg orally twice daily) of the same compound?
Its tumor volume reduced is 67.7%.

And the tumor volume reduced ([1]; 10 mg/kg orally twice daily)?
The tumor volume reduced was 81.0%.

And the “body weight of the animals” value ([1]; U251, U87MG and D283 xenograft models)?
Its value is “not significantly changed”.

And the “expression of angiogenic markers CD31 and CD105” value [1]?
Its value is “dramatically reduced”.

What about the “expression of M2 phenotype macrophage marker(s) (CD206)” value [1] of the same compound?
The value was “significantly inhibited”.

And the median survival time ([2]; 20 mg/kg orally twice daily)?
Its median survival time is 54 days.

And the “first death of mice” value ([2]; 40 mg/kg group, control Day 31)?
The value was 43 days.

What about the “death of the last mouse” value ([2]; 40 mg/kg group, control Day 52) of the same compound?
The value was 75 days.

And the median survival time ([2]; 40 mg/kg orally twice daily)?
The median survival time was 58.5 days.

And the “Response Assessment in Neuro-Oncology (RANO)” value ([9]; 5 mg once daily, 4 cycles, recurrent anaplastic oligodendrocytoma patient)?
Its value is “stable disease”.

And the “contrast-enhancement on T1-weighted images and vasogenic edema on FLAIR images” value ([9]; 15 mg/day, recurrent GBM (WHO IV) patient, first follow-up)?
The value was “drastic reduction”.

What about the “cytotoxicity to cells with high expression of Aurora-B” value [10] of the same compound?
The value was “no apparent cytotoxicity”.

And the “tube formation of HUVECs” value [11]?
Its value is “considerably blocked”.

And the IC50 [12]?
Its IC50 is 13 nM.

What about the tumor growth [13] of the same compound?
Its tumor growth is “slightly inhibited”.

What about the “phosphorylation of CSF1R and activation of downstream AKT” value [14] of the same compound?
Its value is “dramatically blocked”.

And the “phosphorylation of RET in tumor tissue” value [15]?
Its value is “rarely inhibited”.

What about the Cmax ([16]; brain) of the same compound?
Its Cmax is 1210 ng/g.

And the AUC(0-t) ([16]; plasma)?
Its AUC(0-t) is 4540 ng·h/mL.

What about the Cmax ([16]; plasma) of the same compound?
The Cmax was 1420 ng/mL.

What about the median survival time [17] of the same compound?
The median survival time was “prolonged median survival time”.

And the IC50 [18]?
Its IC50 is 4.3 nM.

And the IC50 [19]?
The IC50 was 134 nM.

What about the IC50 [20] of the same compound?
Its IC50 is 2.8 nM.

And the IC50 [21]?
The IC50 was over 20000 nM.

And the IC50 [22]?
The IC50 was 2.4 nM.

What about the “inhibition relative to the control, most of the kinases” value [23] of the same compound?
Its value is “less than 80%”.

With `Cn1nnc2c(C(N)=O)ncn2c1=O` [TMZ, temozolomide, reference compound] as the compound, how does the “tumor growth in D283 xenograft” value [4] read?
The value was “dramatically insensitive”.
